These results are taken from publication PMC11696753 (ACS Omega, 2024).

Molecules are shown by their SMILES. Residue numbers refer to the chain shown, from its start.

The subject of data set [1] is SW480 cell line. In words: MTT antiproliferative assay, SW480 cell line. In kind it is cell-based, human. The settings on record: for inhibition of SW480 cells compared with the CVB-D group: 10 μM, CVB-D 12 μM. The gist of the method: (§1)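 MTT assay. Cells were grown in DMEM with 10% FBS and 1% penicillin/streptomycin at 37 °C, 5% CO2, then seeded at 5 × 10^3 to 6 × 10^3 cells/mL in 96-well plates. Screening was at 10 μM, with CVB-D (12 μM) as positive control and curcumin as comparator. The dose range was 0–8 μM in 1 μM steps. Solvent-only wells served as controls. Read-out was absorbance of DMSO-dissolved formazan. Data are mean ± SD, n ≥ 3.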
Background: Formazan colour is commonly taken as a measure of viable cells.

The subject of data set [2] is CT26 cell line. In words: MTT antiproliferative assay, CT26 cell line. In kind it is cell-based, mouse. Summed up:
as §1

For data set [3], the target named is CDK1 (Mus musculus, UniProt P11440). In words: Western blot, CDK1 expression in CT26 cells. It counts as cell-based. The settings on record: CT26, 8 μM. The gist of the method: (§2)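 Western blot. SW480 or CT26 cells were seeded at 3 × 10^5 to 5 × 10^5/mL, allowed to adhere, then exposed to 0 (control) or 8 μM test compound for 24 h. Lysate protein was quantified by BCA and equalised, boiled, separated by SDS-PAGE, transferred to PVDF and detected with peroxidase labeling. Data are mean ± SD, at least three independent replicates, analysed by one-way ANOVA or t test.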
Sequence of CDK1 (Mus musculus, UniProt P11440) (P11440 whole entry): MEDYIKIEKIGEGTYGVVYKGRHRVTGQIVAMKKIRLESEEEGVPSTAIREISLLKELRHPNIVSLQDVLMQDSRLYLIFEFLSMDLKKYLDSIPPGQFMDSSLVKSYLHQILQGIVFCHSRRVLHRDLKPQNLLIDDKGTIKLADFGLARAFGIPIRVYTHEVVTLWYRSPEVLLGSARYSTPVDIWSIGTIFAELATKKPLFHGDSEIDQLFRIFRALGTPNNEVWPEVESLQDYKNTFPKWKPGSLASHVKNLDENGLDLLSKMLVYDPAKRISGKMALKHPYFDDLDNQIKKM
A general note: In western blotting, separated proteins are transferred to a membrane and probed.

Data set [4] has as its system PINK1. In words: Western blot, PINK1 expression in SW480 cells. It counts as cell-based, human. Particulars: SW480, 8 μM vs control. Summed up:
as §2

Data set [5] deals with p27. Put plainly: Western blot, p27 expression in SW480 cells. In kind it is cell-based, human. The settings on record: SW480, 8 μM vs control. Summed up:
as §2

Data set [6] has as its system PI3K. In words: Western blot, PI3K expression in SW480 cells. In kind it is cell-based, human. The settings on record: SW480, 8 μM. Summed up:
as §2

Data set [7] has as its system PINK1. Put plainly: Western blot, PINK1 expression in CT26 cells. It counts as cell-based, mouse. The settings on record: CT26, 8 μM vs control. Summed up: as §2
Data set [8] concerns Akt. Put plainly: Western blot, Akt expression in CT26 cells. It counts as cell-based, mouse. The settings on record: CT26, 8 μM. The gist of the method:
as §2

In data set [9] the test system is PI3K. In words: Western blot, PI3K expression in CT26 cells. In kind it is cell-based, mouse. Particulars: CT26, 8 μM. The gist of the method: as §2
Data set [10] deals with CDK1 (Homo sapiens, UniProt P06493). Put plainly: Western blot, CDK1 expression in SW480 cells. The settings on record: SW480, 8 μM. In kind it is cell-based. The gist of the method: as §2
Sequence of CDK1 (Homo sapiens, UniProt P06493) (P06493 whole entry): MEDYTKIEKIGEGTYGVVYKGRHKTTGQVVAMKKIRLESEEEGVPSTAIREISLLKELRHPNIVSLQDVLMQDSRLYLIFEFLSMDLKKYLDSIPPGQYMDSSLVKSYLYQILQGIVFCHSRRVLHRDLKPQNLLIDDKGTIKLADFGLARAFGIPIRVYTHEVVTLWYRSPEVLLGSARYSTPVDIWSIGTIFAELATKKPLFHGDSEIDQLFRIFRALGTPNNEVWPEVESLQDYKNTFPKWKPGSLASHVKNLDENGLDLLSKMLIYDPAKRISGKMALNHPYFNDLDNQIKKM
The subject of data set [11] is THP-1 cell line. Put plainly: MTT cytotoxicity, THP-1 cell line. Particulars: 0 to 8 μM, all concentrations. It counts as cell-based, human. Summed up:
(§3)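 Viability of THP-1 (human monocytic) and RAW264.7 (mouse macrophage) cells was measured by MTT. Cells were grown in DMEM with 10% FBS at 37 °C, 5% CO2, then seeded at 5 × 10^3 to 6 × 10^3 cells/mL. Test compound was given at 0–8 μM alongside an equal-volume solvent control. Read-out was absorbance after DMSO solubilisation of formazan. Data are mean ± SD from at least three independent experiments.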

The test system of data set [12] is Parkin. In words: Western blot, Parkin expression in SW480 cells. It counts as cell-based, human. Particulars: SW480, 8 μM vs control. The gist of the method:
as §2

Data set [13] deals with T1, SHP-2 (Homo sapiens, UniProt Q06124).
T1 sequence (Q06124 1-593): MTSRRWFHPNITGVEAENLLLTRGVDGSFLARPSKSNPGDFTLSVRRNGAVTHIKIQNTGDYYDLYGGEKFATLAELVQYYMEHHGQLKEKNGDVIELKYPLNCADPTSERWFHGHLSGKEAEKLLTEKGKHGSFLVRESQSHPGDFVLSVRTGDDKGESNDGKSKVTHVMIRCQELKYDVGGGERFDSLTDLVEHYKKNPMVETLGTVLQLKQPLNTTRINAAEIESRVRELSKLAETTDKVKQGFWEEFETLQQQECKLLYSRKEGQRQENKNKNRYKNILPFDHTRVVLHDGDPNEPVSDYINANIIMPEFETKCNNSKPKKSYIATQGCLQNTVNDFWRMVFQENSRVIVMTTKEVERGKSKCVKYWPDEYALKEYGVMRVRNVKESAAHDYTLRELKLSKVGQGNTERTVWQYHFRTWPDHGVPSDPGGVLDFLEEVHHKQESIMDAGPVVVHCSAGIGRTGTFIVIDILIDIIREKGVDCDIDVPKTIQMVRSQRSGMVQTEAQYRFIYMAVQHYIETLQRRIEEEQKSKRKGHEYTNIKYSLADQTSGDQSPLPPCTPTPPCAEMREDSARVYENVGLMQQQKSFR
Put plainly: Western blot, SHP-2 expression in SW480 cells. In kind it is cell-based. Particulars: SW480, 8 μM. Summed up:
as §2

The subject of data set [14] is RAW264.7 cell line. In words: MTT cytotoxicity, RAW264.7 cell line. In kind it is cell-based, mouse. Particulars: 0 to 8 μM, all concentrations. Summed up: as §3
Data set [15] concerns the target T1, SHP-2. Put plainly: Western blot, SHP-2 in human TME. In kind it is cell-based. Particulars: SW480 cocultured with THP-1. The gist of the method:
(§4)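 Western blot in tumour–macrophage cocultures: SW480 with THP-1 (human) and CT26 with RAW264.7 (mouse). Coculture drives the macrophages toward a cancer-promoting phenotype, after which test compound is applied. Protein was quantified by BCA, separated by SDS-PAGE, transferred to PVDF and detected with peroxidase labeling. Comparisons were against both the control and the untreated coculture. Data are mean ± SD, n ≥ 3.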

Data set [16] deals with Parkin. Put plainly: Western blot, Parkin expression in CT26 cells. It counts as cell-based, mouse. The settings on record: CT26, 8 μM vs control. The gist of the method: as §2
For data set [17], the target named is T2, SHP-2 (Mus musculus, UniProt P35235).
T2 sequence (P35235 1-593): T1 sequence (Q06124 1-593) with M450V, A550V, K590R
In words: Western blot, SHP-2 expression in CT26 cells. Particulars: CT26, 8 μM. In kind it is cell-based. Summed up: as §2

For data set [18], the system named is Akt. Put plainly: Western blot, Akt expression in SW480 cells. In kind it is cell-based, human. Particulars: SW480, 8 μM. The gist of the method: as §2
Data set [19] concerns NCM460 cell line. In words: MTT cytotoxicity, normal colon epithelial cell line NCM460. In kind it is cell-based, human. The gist of the method:
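MTT viability in NCM460 normal human colon epithelial cells. Test compound and curcumin were each tested at 0, 5, 10, 20, 40 and 80 μM, diluted in medium from a 10 mmol/L DMSO stock, against a solvent control. Formazan was dissolved in DMSO and absorbance read. Toxicity was graded by USP classification. Data are mean ± SD, at least three independent replicates.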

The test system of data set [20] is cytokines (TGF-β, IL-10, and Arg-1). Put plainly: Western blot, cytokine expression in the TME. It counts as cell-based. Particulars: vs coculture. The gist of the method:
as §4

For data set [21], the system named is Cyclin-D1. Put plainly: Western blot, Cyclin-D1 expression in SW480 cells. It counts as cell-based, human. The settings on record: SW480, 8 μM. The gist of the method:
as §2

For data set [22], the target named is T2, SHP-2. Put plainly: Western blot, SHP-2 in mouse TME. In kind it is cell-based. The settings on record: CT26 cocultured with RAW264.7. Summed up: as §4
Data set [23] has as its system Cyclin-D1. Put plainly: Western blot, Cyclin-D1 expression in CT26 cells. In kind it is cell-based, mouse. The settings on record: CT26, 8 μM. Summed up:
as §2

Data set [24] relates to chemokine receptors, CC and CXC chemokine subfamilies. In words: Chemokine mRNA levels in human and mouse TME. In kind it is cell-based. The settings on record: human and mouse TME cocultures. Summed up: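 Human system: SW480 cells cocultured with THP-1 cells. Mouse system: CT26 cells cocultured with RAW264.7 cells. Coculture induces the macrophages to differentiate into cancer-promoting cells, which are then treated with test compound. Chemokine receptor and CC/CXC chemokine mRNA levels were measured and compared with the control group. Data are mean ± SD from at least three independent replicates.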

For data set [25], the system named is p27. In words: Western blot, p27 expression in CT26 cells. In kind it is cell-based, mouse. Particulars: CT26, 8 μM vs control. The gist of the method:
as §2

Data set [26] concerns RKO cell line. Put plainly: MTT antiproliferative assay, RKO cell line. In kind it is cell-based, human. Particulars: NCM460 vs RKO. The gist of the method: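 Selectivity index is the IC50 in normal colon epithelial NCM460 cells divided by the IC50 in the colorectal cancer line. Both IC50s come from MTT viability assays: solvent-treated controls, formazan dissolved in DMSO, absorbance read-out, at least three independent replicates.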

Data set [27] has as its system PI3K and Akt proteins. In words: Western blot, PI3K-Akt pathway in TAMs. In kind it is cell-based. The gist of the method: as §4

In the case of `COc1cc(/C=C/C(=O)/C(=C\C2=CC=C[CH]2[Fe][CH]2C=CC=C2)C(=O)/C=C/c2ccc(OC)c(OC)c2)ccc1O` (stereo not shown) [Compound 3b, Cyclopenta-2,4-dien-1-yl(2-((1E,4E)-5(3,4-dimethoxyphenyl)-2-((E)-3-(4-hydroxy-3-methoxyphenyl)acryloyl)-3-oxopenta-1,4-dien-1-yl)cyclopenta-2,4-dien-1-yl)iron], the “inhibition of SW480 cells compared with the CVB-D group” value in data set [1] is “markedly superior”. Besides, in data set [2] (10 μM), the “proliferative capacity of CT26 cells compared to the control group” value was “significant differences”. In addition, the “proliferative capacity of CT26 cells compared to the CVB-D group” value in [2] (10 μM, CVB-D 12 μM) is reported as “no significant difference”.

The IC50 is the concentration needed to halve the response being measured. As to `COc1ccc(/C=C/C(=O)C(=CC2=CC=C[CH]2[Fe][CH]2C=CC=C2)C(=O)/C=C/c2ccc(OC)c(OC)c2)cc1OC` (stereo not shown) [Compound 3f, Cyclopenta-2,4-dien-1-yl(2-((E)-5(3,4-dimethoxyphenyl)-2-((E)-3-(3,4-dimethoxyphenyl)acryloyl)-3-oxopenta-1,4-dien-1-yl)cyclopenta-2,4-dien-1-yl)iron], the CDK1 inhibition rate was 20% in [3] and 18% in data set [10]. The “expression of PINK1 protein” value in [4] is listed as “significantly up-regulated”; in [7], “significantly increased”. Further, the “expression of p27 protein” value in [5] and in data set [25] was “significantly increased” each time. The “PI3K expression inhibition rate” value amounted to 46% in data set [6] and 15% in data set [9]. Also, the “Akt expression inhibition rate” value in data set [8] was determined as 50%; in data set [18] it was 48%. Further, the “inhibition of SW480 cells compared with the CVB-D group” value in [1] is recorded as “markedly superior”. In [1] (NCM460 vs SW480), the “selectivity index (SI), IC50 normal cells / IC50 SW480” value came out at 250. In [1] (SW480, tested 0-8 μM), the “concentration of strongest (optimal) inhibition” value stood at 8 µM. In addition, in data set [1] (SW480, vs control), the “concentration at which significant inhibition begins” value was 4 µM. Further, the half-inhibitory concentration (IC50) in data set [1] (read-out: IC50 against SW480 cells, SW480 cells, MTT) turned out to be 3710 nM; in [2] (read-out: IC50 against CT26 cells, CT26 cells, MTT), 1420 nM. In addition, in [11], the “cell viability of THP-1 cells” value was about 100%. The “expression of Parkin protein” value is listed as “significantly up-regulated” in data set [12] and “significantly increased” in data set [16]. Further, the SHP-2 inhibition rate in data set [13] was 76%; in data set [17] it was 24%. In addition, in data set [14], the “cell viability of RAW264.7 cells” value is listed as about 100%. For the same molecule, the “inhibition rate on SHP-2 target in human TME” value in data set [15] was 65%. Moreover, in data set [19] (NCM460), the “USP toxicity classification to normal colon epithelial cells” value is recorded as “low toxic/nontoxic”. Also, the “viability of NCM460 cells” value in data set [19] (at all concentrations (0, 5, 10, 20, 40, 80 μM)) is reported as “above 87%”. Also, the “expression levels of cytokines (TGF-β, IL-10, Arg-1) in the TME” value in data set [20] is given as “significantly reduced”. In data set [21], the “Cyclin-D1 protein expression inhibition rate” value worked out at 19%. Also, the “proliferative capacity of CT26 cells compared to the control group” value in data set [2] (10 μM) was “significant differences”. This molecule also yielded an optimal inhibitory concentration in data set [2] (CT26, tested 0-8 μM) of 8 µM. The “concentration at which an inhibitory effect is demonstrated” value in [2] (CT26, vs control) was 3 µM. Besides, the “selectivity index (SI), IC50 normal cells / IC50 CT26” value in data set [2] (NCM460 vs CT26) is reported as 654. Further, in [22], the “inhibition rate on SHP-2 target in mouse TME” value came out at 32%. Also, the “effect on Cyclin-D1 protein compared to SW480” value in data set [23] was “stronger inhibitory effect”. Also, the “effect on CCL and CXCL subfamilies (mRNA)” value in data set [24] is reported as “able to inhibit”. For the same molecule, the “mRNA levels of CCR chemokine receptors” value in data set [24] is “significantly reduced”. Moreover, the “selectivity index (SI), IC50 normal cells / IC50 RKO” value in data set [26] is given as 162. For the same molecule, the “expression levels of PI3K and Akt proteins in both coculture systems” value in [27] was “reduced”.
